Measured values taken from PMC8237268 (Journal of Medicinal Chemistry, 2021).

Legend:
Type in all cases: binding
[1] = molecular target: p65_45/14-3-3σΔC complex (Homo sapiens, UniProt P31947+Q04206, E49R); assay: X-ray crystal soaking of fragments into p65_45/14-3-3σΔC crystals; settings: soak 10 mM compound, 7 days; imine bond to Lys122 of 14-3-3
Summary of the method: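 His-tag-free 14-3-3σΔC (12 mg/mL) was complexed overnight 1:2 with N-acetyl, C-amide p65 pSer45 peptide in 20 mM HEPES pH 7.5, 2 mM MgCl2, 2 mM β-mercaptoethanol. Crystals grew in hanging drops (95 mM HEPES pH 7.5, 27–28% PEG400, 190 mM CaCl2, 5% glycerol). Test compound from DMSO stock was added to final 10 mM (≤1% DMSO) for 7 days. Crystals were flash-frozen; binding was judged from 2Fo-Fc density.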

[2] = molecular target: T1, p65_45/14-3-3γ (Homo sapiens, UniProt P61981+Q04206); assay: Fluorescence anisotropy; settings: 50 μM 14-3-3γ, 100 nM p65_45
[3] = molecular target: T1, p65_45/14-3-3γ; assay: Fluorescence anisotropy; settings: fold-change of apparent KD in comparison to a DMSO control, 1 mM fragment
[4] = molecular target: T2, TAZ-peptide/14-3-3γ (Homo sapiens, UniProt P61981); assay: FA compound titration, selectivity: TAZ-peptide and 14-3-3γ; settings: 0.1 μM 14-3-3γ, 10 nM peptide
T2 sequence (P61981 1-247): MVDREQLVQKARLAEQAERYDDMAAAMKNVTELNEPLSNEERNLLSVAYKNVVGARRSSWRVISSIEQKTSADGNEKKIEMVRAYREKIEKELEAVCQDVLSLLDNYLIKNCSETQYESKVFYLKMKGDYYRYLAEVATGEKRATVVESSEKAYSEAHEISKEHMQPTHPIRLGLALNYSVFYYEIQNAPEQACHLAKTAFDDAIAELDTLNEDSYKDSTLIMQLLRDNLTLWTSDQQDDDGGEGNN

[5] = molecular target: T3, ERα-peptide/14-3-3γ (Homo sapiens, UniProt P61981); assay: FA compound titration, selectivity: ERα-peptide and 14-3-3γ; settings: 0.1 μM 14-3-3γ, 10 nM peptide
T3 sequence (P61981 1-247): T2 sequence (P61981 1-247)

[6] = molecular target: T4, p53-peptide/14-3-3γ (Homo sapiens, UniProt P61981); assay: FA compound titration, selectivity: p53-peptide and 14-3-3γ; settings: 0.3 μM 14-3-3γ, 10 nM peptide
T4 sequence (P61981 1-247): T2 sequence (P61981 1-247)

Sequence of p65_45/14-3-3σΔC complex (P31947 1-231, other chains not shown): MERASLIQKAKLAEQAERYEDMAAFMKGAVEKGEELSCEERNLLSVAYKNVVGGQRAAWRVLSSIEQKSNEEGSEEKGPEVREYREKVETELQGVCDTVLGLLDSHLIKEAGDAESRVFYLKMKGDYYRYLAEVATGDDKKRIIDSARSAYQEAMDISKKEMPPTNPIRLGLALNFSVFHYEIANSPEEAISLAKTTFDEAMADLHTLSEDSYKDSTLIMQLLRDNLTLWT

| binding of the fragment in X-ray crystal soaking experiments [1] | SMILES | ternary complex formation in FA compound titration (in words) [2] | also measured |
| --- | --- | --- | --- |
| significant electron density coverage | O=Cc1ccc([N+](=O)[O-])c(N2CCCC(O)C2)c1 (stereo not shown) [13l] | did not elicit significant ternary complex formation | – |
| significant electron density coverage | COC1CCCN(c2cc(C=O)ccc2[N+](=O)[O-])C1 (stereo not shown) [13e] | did not elicit significant ternary complex formation | – |
| – | O=Cc1ccc(S(=O)(=O)N2CCC(N3CCCC3)CC2)cc1 [23m] | – | SF (stabilization factor) [3]: 4.5 fold |
| – | O=Cc1ccc(S(=O)(=O)N2CCNc3ccccc32)cc1 [24j] | – | ternary complex formation with TAZ [4]: no ternary complex formation was detected; ternary complex formation with ERα [5]: no ternary complex formation was detected; ternary complex formation with p53 [6]: no ternary complex formation was detected |
| significant electron density coverage | O=Cc1ccc([N+](=O)[O-])c(N2CCC(O)CC2)c1 [13f] | did not elicit significant ternary complex formation | – |
| bound to Lys122 | O=Cc1ccc([N+](=O)[O-])c(OC(=O)C2CCC2)c1 [10a] | – | – |
| detected in the electron density map | O=Cc1ccc(-n2ccnc2Br)nc1 [16d] | induced an increase in anisotropy | – |
